Source: ChEMBL document CHEMBL1123290, “Synthesis, antimalarial activity, and quantitative structure-activity relationships of tebuquine and a series of related 5-[(7-chloro-4-quinolinyl)amino]-3-[(alkylamino)methyl] [1,1'-biphenyl]-2-ols and N omega-oxides” (1986)

Experiments:
Format in all cases: functional
[1] = tested on: Plasmodium berghei; assay: Change in mean survival time for control (average 6.2 days) versus treated mice (Mus musculus) 72 hrs after 640 mg/kg subcutaneous dose
[2] = tested on: Plasmodium berghei; assay: Antimalarial activity as 60-day survivors in infected mice (Mus musculus) after single 320mg/kg subcutaneous dose 72 hr post infection
Method in brief: (§1)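 Mice were infected with a normal drug-sensitive Plasmodium berghei strain. At 72 h postinfection each received one subcutaneous dose of compound dissolved or suspended in peanut oil, in five-mouse groups per dose. The read-out was the number of mice alive at 60 days postinfection, which were scored as cured.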

[3] = tested on: Plasmodium berghei; assay: Antimalarial activity as 60-day survivors in Plasmodium berghei infected mice (Mus musculus) after single 160mg/kg subcutaneous dose 72 hr post infection; method in brief: as §1
[4] = tested on: Plasmodium berghei; assay: Change in mean survival time for control (average 6.2 days) versus treated mice (Mus musculus) 72 hrs after 20 mg/kg subcutaneous dose
[5] = tested on: Plasmodium berghei; assay: Change in mean survival time for control (average 6.2 days) versus treated mice (Mus musculus) 72 hrs after 5 mg/kg subcutaneous dose
[6] = tested on: Mus musculus; assay: Antimalarial activity, administered as a single subcutaneous dose of 80 mg/kg, 72 hrs post infection measured as number of mice (Mus musculus) surviving at 60 days post infection; method in brief: as §1
[7] = tested on: Plasmodium berghei; assay: Antimalarial activity as 60-day survivors in infected mice (Mus musculus) after single 20 mg/kg subcutaneous dose 72hr post infection; method in brief: as §1
[8] = tested on: Plasmodium berghei; assay: Difference in mean survival time in mice (Mus musculus) (control = 6.2 days) after single 40mg/kg subcutaneous dose 72hr post infection
[9] = tested on: Plasmodium berghei; assay: (§2) Change in mean survival time for control (average 6.2 days) versus treated mice (Mus musculus) 72 hrs after […] subcutaneous dose
[10] = tested on: Plasmodium berghei; assay: Antimalarial activity in primary screen
[11] = tested on: Mus musculus; assay: Delta MST, difference in mean survival time of the control mice (an average of 6.2 days) from the mean survival time of the treated mice after a single sc dose of 160 mg/kg, 72-h postinfection; settings: route subcutaneous
[12] = tested on: Plasmodium berghei; assay: Change in mean survival time for control (average 6.2 days) versus treated mice (Mus musculus) 72 hrs after […] subcutaneous dose
[13] = tested on: Mus musculus; assay: Antimalarial activity, administered as a single subcutaneous dose of 640 mg/kg, 72 hrs post infection measured as number of mice (Mus musculus) surviving at 60 days post infection; method in brief: as §1
[14] = tested on: Plasmodium berghei; assay: Change in mean survival time for control (average 6.2 days) versus treated mice (Mus musculus) 72 hrs after 10 mg/kg subcutaneous dose
[15] = tested on: Mus musculus; assay: Antimalarial activity, administered as a single subcutaneous dose of 40 mg/kg, 72 hrs post infection measured as number of mice (Mus musculus) surviving at 60 days post infection; method in brief: as §1
[16] = tested on: Plasmodium berghei; assay: Change in mean survival time for control (average 6.2 days) versus treated mice (Mus musculus) 72 hrs after 160 mg/kg subcutaneous dose
[17] = tested on: Plasmodium berghei; assay: Change in mean survival time for control (average of 6.2 days) versus treated mice (Mus musculus) 72 hrs after 80 mg/kg subcutaneous dose
[18] = tested on: Plasmodium berghei; assay: Change in mean survival time for control (average 6.2 days) versus treated mice (Mus musculus) 72 hrs after 320 mg/kg subcutaneous dose
[19] = tested on: Mus musculus; assay: Delta MST, difference in mean survival time of the control mice (an average of 6.2 days) from the mean survival time of the treated mice after a single sc dose of 1.25 mg/kg, 72-h postinfection; settings: route subcutaneous
[20] = tested on: Plasmodium berghei; assay: Change in mean survival time for control (average 6.2 days) versus treated mice (Mus musculus) after 160 mg/kg subcutaneous dose
[21] = tested on: Plasmodium berghei; assay: Change in mean survival time of Plasmodium berghei infected mice (Mus musculus) after 5 mg/kg subcutaneous dose
[22] = tested on: Plasmodium berghei; assay: as §2; remark: listed apart in the source
[23] = tested on: Plasmodium berghei; assay: Change in mean survival time for control (average 6.2 days) versus treated mice (Mus musculus) after 320 mg/kg subcutaneous dose
[24] = tested on: Plasmodium berghei; assay: Change in mean survival time for control (average 6.2 days) versus treated mice (Mus musculus) after 40 mg/kg subcutaneous dose
[25] = tested on: Mus musculus; assay: Compound was evaluated for parenteral antimalarial activity against Plasmodium berghei in mice (Mus musculus) after single dose (1.25 mg/kg subcutaneously)
[26] = tested on: Plasmodium berghei; assay: Change in mean survival time in control (average 6.2 days) versus treated mice (Mus musculus) after 80 mg/kg subcutaneous dose
[27] = tested on: Plasmodium berghei; assay: Change in mean survival time for control (average 6.2 days) versus treated mice (Mus musculus) after 20 mg/kg subcutaneous dose
[28] = tested on: Plasmodium berghei; assay: Change in mean survival time of Plasmodium berghei infected mice (Mus musculus) on 1.25 mg/kg subcutaneous dose
[29] = tested on: Plasmodium berghei; assay: Change in mean survival time of Plasmodium berghei infected mice (Mus musculus) after […] subcutaneous dose
[30] = tested on: Plasmodium berghei; assay: Difference in mean survival time of Plasmodium berghei infected mice (Mus musculus) after 10 mg/kg subcutaneous dose

Compound | Delta MST [1] [days] | No. of mice cured [2] | No. of mice cured [3] | Delta MST [4] [days] | Delta MST [5] [days] | No. of mice cured [6] | Delta MST [8] [days] | ED30 [10] [mg/kg] | Delta MST [12] [days] | No. of mice cured [13] | Delta MST [14] [days] | also measured
CCN(CC)Cc1cc(Nc2ccnc3cc(Cl)ccc23)cc(-c2cccc(Cl)c2)c1O | 21.9 | 5 | 4 | 22.4 | 3.9 | 2 | 29.4 | 17.3 | 1.3 | 4 | 15.5 | No. of mice cured [7]: 1; Delta MST [9]: 0.3 days; Delta MST [11]: 31.9 days; No. of mice cured [15]: 3
Oc1c(CNC2CCCCC2)cc(Nc2ccnc3cc(Cl)ccc23)cc1-c1ccc(Cl)cc1 | 17.6 | 4 | 4 | 12.9 | 1.5 | 3 | 17.9 | – | 0.5 | 4 | 4.1 | Delta MST [16]: 20.6 days; Delta MST [17]: 23.6 days; Delta MST [18]: -0.4 days; Delta MST [19]: 0.7 days
CCN(CC)Cc1cc(Nc2cc[n+]([O-])c3cc(Cl)ccc23)cc(-c2cccc(C(F)(F)F)c2)c1O | – | 1 | – | – | – | – | – | 113 | – | 4 | – | Delta MST [20]: 21.1 days; Delta MST [21]: 0.3 days; Delta MST [22]: 27.9 days; Delta MST [23]: 24.9 days; Delta MST [24]: 8.5 days; Delta MST [25]: 0.3; Delta MST [26]: 11.7 days; Delta MST [27]: 5.9 days; Delta MST [28]: 0.3 days; Delta MST [29]: -0.1 days; Delta MST [30]: 1.1 days
